One block for each compound: values may come before it. *1 amine or outer side, *2 acyl side, *3 side chain or, on linkers, in order; H or OH if unused. Where a SMILES comes first, the peptide text is derived from it. [ ]: non-standard residue; d: D form. The star is where a group is joined. ξ: configuration not given here. LeuΨ(ξCHOHCH2)Val = CC(C)C[C@H](N[*:1])C(O)C[C@H](C(=O)[*:2])C(C)C; Boc = CC(C)(C)OC(=O)*; Piv = CC(C)(C)C(=O)*
What was measured:
[1] = biological target: T1, Renin (Homo sapiens, UniProt P00797); assay: In vitro inhibition of purified Human kidney renin (250 pg/mL) incubated with angiotensinogen at pH 7.2
T1 sequence (P00797 whole entry): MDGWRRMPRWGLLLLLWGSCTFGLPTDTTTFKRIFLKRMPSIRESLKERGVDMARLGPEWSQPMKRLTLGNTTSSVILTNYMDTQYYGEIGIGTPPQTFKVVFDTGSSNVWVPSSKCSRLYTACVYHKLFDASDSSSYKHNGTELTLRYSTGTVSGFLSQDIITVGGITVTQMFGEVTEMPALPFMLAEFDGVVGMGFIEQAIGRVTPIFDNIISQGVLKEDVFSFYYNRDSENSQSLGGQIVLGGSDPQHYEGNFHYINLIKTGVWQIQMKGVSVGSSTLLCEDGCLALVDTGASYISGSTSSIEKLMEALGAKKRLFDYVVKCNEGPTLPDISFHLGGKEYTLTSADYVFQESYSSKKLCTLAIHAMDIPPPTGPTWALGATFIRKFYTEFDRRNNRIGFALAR
Procedure, shortened: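 Purified human kidney renin at 250 pg/mL, incubated at 37 °C with human angiotensinogen at pH 7.2.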

[2] = tested on: Monkey; assay: Reduction of blood pressure measured 120 min after administration of compound(dose 1 mg/kg, iv); type: functional
Procedure, shortened: (§1)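 Salt-depleted marmosets given a single intravenous or oral dose. Blood pressure change recorded in mmHg at 30, 60 and 120 min after dosing.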

[3] = tested on: Monkey; assay: Reduction of blood pressure measured 120 min after administration of compound(dose 1 mg/kg, p.o.); type: functional; settings: route oral; procedure, shortened: as §1
[4] = tested on: Monkey; assay: Reduction of blood pressure measured 120 min after administration of compound(dose 10 mg/kg, po); type: functional; procedure, shortened: as §1
[5] = tested on: Monkey; assay: Reduction of blood pressure measured 30 min after administration of compound(dose 3mg/kg, po); type: functional; procedure, shortened: as §1
[6] = tested on: Monkey; assay: Reduction of blood pressure measured 120 min after administration of compound(dose 0.1 mg/kg, iv); type: functional; procedure, shortened: as §1
[7] = tested on: Monkey; assay: Reduction of blood pressure measured 30 min after administration of compound(dose 0.1 mg/kg, iv); type: functional; procedure, shortened: as §1
[8] = tested on: Monkey; assay: Reduction of blood pressure measured 30 min after administration of compound(dose 1 mg/kg, p.o.); type: functional; settings: route oral; procedure, shortened: as §1
[9] = tested on: Monkey; assay: Reduction of blood pressure measured 60 min after administration of compound(dose 1 mg/kg, p.o.); type: functional; settings: route oral; procedure, shortened: as §1
[10] = tested on: Monkey; assay: Reduction of blood pressure measured 60 min after administration of compound(dose 10mg/kg, po); type: functional; procedure, shortened: as §1
[11] = tested on: Monkey; assay: Reduction of blood pressure measured 60 min after administration of compound(dose 1 mg/kg, iv); type: functional; procedure, shortened: as §1
[12] = biological target: T2, Cathepsin D (Bos taurus, UniProt P80209); assay: In vitro inhibition of bovine cathepsin D
T2 sequence (P80209 whole entry): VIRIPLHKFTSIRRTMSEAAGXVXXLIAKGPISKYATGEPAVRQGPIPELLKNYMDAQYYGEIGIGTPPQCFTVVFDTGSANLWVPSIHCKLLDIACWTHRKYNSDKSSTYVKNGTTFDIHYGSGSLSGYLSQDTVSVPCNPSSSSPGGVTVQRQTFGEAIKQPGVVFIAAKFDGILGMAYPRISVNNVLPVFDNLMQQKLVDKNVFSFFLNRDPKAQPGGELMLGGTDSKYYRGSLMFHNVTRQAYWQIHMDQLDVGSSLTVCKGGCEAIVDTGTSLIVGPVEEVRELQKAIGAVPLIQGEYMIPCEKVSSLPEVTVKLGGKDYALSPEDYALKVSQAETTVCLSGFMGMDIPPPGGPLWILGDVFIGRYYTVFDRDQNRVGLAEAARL

[13] = tested on: Monkey; assay: Reduction of blood pressure measured 60 min after administration of compound(dose 0.1 mg/kg, iv); type: functional; procedure, shortened: as §1
[14] = tested on: Monkey; assay: Reduction of blood pressure measured 60 min after administration of compound(dose 3 mg/kg, po); type: functional; procedure, shortened: as §1
[15] = tested on: Monkey; assay: Reduction of blood pressure measured 30 min after administration of compound(dose 1 mg/kg, iv); type: functional; procedure, shortened: as §1
[16] = tested on: Monkey; assay: Reduction of blood pressure measured 30 min after administration of compound(dose 10mg/kg, po); type: functional; procedure, shortened: as §1
[17] = tested on: Monkey; assay: Reduction of blood pressure measured 120 min after administration of compound(dose 3 mg/kg, po); type: functional; procedure, shortened: as §1

Structure (SMILES): CCCCNC(=O)[C@@H](CC(O)[C@H](CC(C)C)NC(=O)[C@H](Cc1cnc[nH]1)NC(=O)C(C)(OC(=O)C(C)(C)C)c1ccccc1)C(C)C (stereo not given in full)
IC50 [1]: 0.02 µM

Structure (SMILES): CCCCNC(=O)[C@@H](CC(O)[C@H](CC1CCCCC1)NC(=O)[C@H](Cc1cnc[nH]1)NC(=O)C(Cc1ccccc1)CP(=O)(OCC)OCC)C(C)C (stereo not given in full)
IC50 [1]: 0.004 µM

Structure (SMILES): CC[C@H](C)[C@H](NC(=O)[C@@H](CC(O)[C@H](CC(C)C)NC(=O)[C@H](Cc1cnc[nH]1)NC(=O)[C@H](Cc1ccccc1)NC(=O)OC(C)(C)C)C(C)C)C(=O)N[C@@H](Cc1cnc[nH]1)C(N)=O (stereo not given in full) (Boc-FH[LeuΨ(ξCHOHCH2)Val]IH-NH2)
IC50 [1]: 0.015 µM

Structure (SMILES): CCCCNC(=O)[C@@H](CC(O)[C@H](CC1CCCCC1)NC(=O)[C@H](Cc1c[nH]cn1)NC(=O)C(C)(OC(=O)C(C)(C)C)c1ccccc1)C(C)C (stereo not given in full)
IC50 [1]: 0.007 µM

Structure (SMILES): CC[C@H](C)[C@H](NC(=O)[C@@H](CC(O)[C@H](CC(C)C)NC(=O)[C@H](Cc1c[nH]cn1)NC(=O)[C@H](Cc1ccccc1)NC(=O)C(C)(C)C)C(C)C)C(=O)N[C@@H](Cc1c[nH]cn1)C(N)=O (stereo not given in full) (Piv-FH[LeuΨ(ξCHOHCH2)Val]IH-NH2)
IC50 [1]: 0.02 µM

Structure (SMILES): CC[C@H](C)[C@H](NC(=O)[C@@H](CC(O)[C@H](CC(C)C)NC(=O)[C@H](Cc1cnc[nH]1)NC(=O)C(C)(OC(=O)C(C)(C)C)c1ccccc1)C(C)C)C(=O)N[C@@H](Cc1cnc[nH]1)C(N)=O (stereo not given in full)
IC50 [1]: 0.02 µM

Now from value to compound, other results behind:

IC50 [1]: 0.004 µM
Structure (SMILES): CCCCNC(=O)[C@@H](CC(O)[C@H](CC1CCCCC1)NC(=O)[C@H](Cc1cnc[nH]1)NC(=O)[C@@H](CSC(C)(C)C)Cc1ccccc1)C(C)C (stereo not given in full)

IC50 [1]: 0.002 µM
Structure (SMILES): CCCCNC(=O)[C@@H](CC(O)[C@H](CC1CCCCC1)NC(=O)[C@H](Cc1c[nH]cn1)NC(=O)[C@H](Cc1ccccc1)C[S+]([O-])C(C)(C)C)C(C)C (stereo not given in full)

IC50 [1]: 0.006 µM
Structure (SMILES): CCCCNC(=O)[C@@H](CC(O)[C@H](CC1CCCCC1)NC(=O)[C@H](Cc1c[nH]cn1)NC(=O)C(CC(=O)C(C)(C)C)Cc1ccccc1)C(C)C (stereo not given in full)

IC50 [12]: 3.2 µM
Structure (SMILES): CCCCNC(=O)[C@@H](CC(O)[C@H](CC1CCCCC1)NC(=O)[C@H](Cc1c[nH]cn1)NC(=O)C(Cc1ccccc1)CS(=O)(=O)C(C)(C)C)C(C)C (stereo in doubt; 8i)
Delta blood pressure [2]: -12 mmHg
Delta blood pressure [3]: -6 mmHg
Delta blood pressure [4]: -23 mmHg
Delta blood pressure [5]: -6 mmHg
Delta blood pressure [6]: -1 mmHg
Delta blood pressure [7]: -13 mmHg
Delta blood pressure [8]: 0 mmHg
Delta blood pressure [9]: -5 mmHg
Delta blood pressure [10]: -23 mmHg
Delta blood pressure [11]: -13 mmHg
Delta blood pressure [13]: -5 mmHg
Delta blood pressure [14]: -10 mmHg
Delta blood pressure [15]: -17 mmHg
Delta blood pressure [16]: -18 mmHg
Delta blood pressure [17]: -8 mmHg

Source: ChEMBL document CHEMBL1124210, “Synthesis and biological activity of some transition-state inhibitors of human renin” (J Med Chem, 1988)
